# Screens: PubChem BioAssay, Broad Institute
# A selection: hits, their analogues and other compounds. The true share with any hit is near 2.2%.
# E-selectin induc = E-selectin induction on HUVECs | HUVEC E-selectin immunofluorescence imaging; normalized: neutral wells 0, TNF-alpha wells 100 | activation, % at 7.58 µM | actives 0.37% (n = 260,000);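 active means mean E-selectin-positive cell signal at least 10% of the positive control, reached in at least 60% of replicates, without over 20% cell loss; inconclusive means no rule given, readout overlaps actives, possibly toxicity-flagged; inactive means the rest, including those meeting only one limit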
# Target sequence (P16581 whole entry, looked up): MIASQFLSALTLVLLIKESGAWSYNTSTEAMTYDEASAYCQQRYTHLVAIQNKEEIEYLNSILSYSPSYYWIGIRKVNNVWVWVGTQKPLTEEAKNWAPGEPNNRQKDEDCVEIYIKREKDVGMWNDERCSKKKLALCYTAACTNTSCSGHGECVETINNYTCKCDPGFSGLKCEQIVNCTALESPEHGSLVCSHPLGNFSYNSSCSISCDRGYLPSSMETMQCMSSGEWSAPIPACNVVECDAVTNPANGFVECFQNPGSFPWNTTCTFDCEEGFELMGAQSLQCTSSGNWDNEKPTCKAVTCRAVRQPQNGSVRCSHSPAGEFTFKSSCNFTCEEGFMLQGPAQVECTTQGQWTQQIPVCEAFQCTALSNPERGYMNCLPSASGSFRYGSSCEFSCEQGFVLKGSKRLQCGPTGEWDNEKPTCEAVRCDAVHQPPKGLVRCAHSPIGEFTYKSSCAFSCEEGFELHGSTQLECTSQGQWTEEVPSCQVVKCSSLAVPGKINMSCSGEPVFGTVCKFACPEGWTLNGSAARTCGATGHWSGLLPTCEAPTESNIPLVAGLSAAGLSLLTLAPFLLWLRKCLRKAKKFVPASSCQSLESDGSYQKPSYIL
#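 assay system = HUVEC, human umbilical vein endothelial cells | input = 3,000 HUVEC seeded per well | medium = EGM-2 growth medium on 0.1% gelatin-coated wells | dosing = one compound dose added by pin transfer | signal = immunofluorescence imaging | read-out basis = % PE-positive cells | control set = TNF-alpha, DMSO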
# DENV2 CPE = inhibitors of DENV2 cytopathic effect; DENV2-infected cells, cytopathic effect rescue, plate reader; CPE inhibition, % at 9.99 µM; actives 1.7% (n = 350,000); AID 651640; in the data active means CPE inhibition above about 20%, passing the limit was not always enough; inconclusive means no clear call, values can overlap the other calls; tested in BHK-21 cells;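 further: 0% = median of neutral control wells and 100% = median of positive control wells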
# C2C12 statin = suppressors of simvastatin-induced myotoxicity in C2C12 myotubes. ATP luminescence, 48 h; scaled: DMSO 0, geranylgeraniol control 100. rescue of ATP level, % at 7.49 µM. actives 0.78% (n = 330,000). AID 602340;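 active means mean ATP rescue above about 67%, or every replicate alone reaching that limit, limit read from the data, passing the limit was not always enough; inconclusive means no clear call, values can overlap the other calls; inactive means mean under the limit and some replicate under it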;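 further: myotubes were challenged with 10 µM simvastatin during compound exposure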
# * hit, by the source's call; ? = inconclusive; nt = no result given; ! = not active in a repeat.
SMILES,E-selectin induc,DENV2 CPE,C2C12 statin
O=C(CN1CCOCC1)N1CCCCN2[C@H](C1)[C@@H](c1ccc(/C=C/c3ccccc3)cc1)[C@@H]2CO,0,6,-9
O=C(C[C@@H]1C[C@@H]2c3cc(NC(=O)Cc4ccncc4)ccc3O[C@@H]2[C@H](CO)O1)NCc1cccnc1,0,?,0
O=C(O)CC(c1ccccc1)N1C(=O)c2ccccc2C1=O (centres undefined),nt,40*,nt
COc1ccc(NC(=O)N(C)C[C@@H]2Oc3c(NS(=O)(=O)c4cn(C)cn4)cccc3C(=O)N([C@@H](C)CO)C[C@H]2C)cc1,28*,-2,nt
O=c1[nH]c2ccc(NC(=S)Nc3ccc(Cl)cc3)cc2[nH]1,nt,nt,41
COc1cccc(-c2ccc([C@@H]3[C@@H](CO)N4CCCCN(S(=O)(=O)c5cn(C)cn5)C[C@H]34)cc2)c1,1,73*,5
Cc1noc(C)c1NC(=O)Nc1ccc2c(c1)C(=O)N([C@@H](C)CO)C[C@@H](C)[C@H](CN(C)C(=O)NC1CCCCC1)OCCCC[C@H](C)O2,0,11,nt
CCCC#Cc1cnc2c(c1)C(=O)N([C@H](C)CO)C[C@@H](C)[C@H](CN(C)C(=O)C1CCC1)O2,0,-2,1
Cc1ccc(C(=O)Nc2ccc3c(c2)OCO3)cc1Cl,nt,-9,2
CC(C)c1ccc(S(=O)(=O)N2CCC(C(=O)NCC3(N(C)C)CCCCC3)CC2)cc1,nt,4,nt
O=C(C1CCCC1)N1CC[C@@H]2[C@@H](CO)Nc3ccc(C#Cc4ccc(F)cc4)cc3[C@@H]21,11,4,nt
O=C(Nc1ccc(S(=O)(=O)Nc2ccccn2)cc1)c1cccc(Cl)c1,0,10,74*
NC(=O)c1ccccc1NC(=O)CC1(CC(=O)O)CCCC1,0,1,-22
c1ccc(CC[C@@H]2CC[C@@H](CCc3ccccc3)N2)cc1,0,3,47
C=CCNC(=O)c1ccc(C2SCC(=O)N2Cc2ccccc2)cc1 (centres undefined),6,5,-7
COc1ccc(S(=O)(=O)Nc2ccc3c(c2)C(=O)N([C@@H](C)CO)C[C@H](C)[C@@H](CN(C)C(=O)Nc2ccc(C(F)(F)F)cc2)OCCCC[C@@H](C)O3)cc1,0,6,nt
COc1cccc(-c2nc(-c3ccccc3)no2)c1,nt,nt,-7
CN1C(=O)c2cc(NC(=O)C3CCCC3)ccc2OC[C@@H]2O[C@@H](CC(=O)O)CC[C@@H]21,0,-3,9
C[C@@H]1CCCCO[C@@H](CN(C)C(=O)NC2CCCCC2)[C@@H](C)CN([C@H](C)CO)C(=O)c2cc(NC(=O)Nc3ccccc3)ccc2O1,0,-8,nt
Cc1oc(C(C)(C)C)cc1C(=O)Nc1ccc2c(c1)OCCO2,nt,nt,95*
C[C@H](CO)N1C[C@H](C)[C@H](CN(C)C)Oc2cc(C#CC3(O)CCCC3)ccc2S1(=O)=O,0,26*,1
C[C@@H]1CN([C@H](C)CO)C(=O)c2cc(C#CC3(O)CCCC3)cnc2O[C@H]1CN(C)C(=O)Cc1ccncc1,0,2,4
COCC(=O)N1[C@H](C#N)[C@H](c2ccc(C3=CCCCC3)cc2)[C@H]1CO,4,-6,0
C[C@H]1CN([C@@H](C)CO)C(=O)c2cc(NC(=O)CCN3CCOCC3)ccc2O[C@@H]1CN(C)C(=O)NC1CCCCC1,9,-6,4
Cc1ccc(-c2nnn(CC(=O)N(CCCO)C(C(=O)NC3CCCC3)c3ccc(Cl)cc3)n2)o1 (centres undefined),nt,5,80*
SMILES,E-selectin induc,DENV2 CPE,C2C12 statin
C/C=C/c1ccc([C@H]2[C@@H](CNC(C)C)N(C(=O)c3ccccc3)[C@H]2CO)cc1,0,-11,10
COCC(=O)N1C[C@H](C)[C@H](OC)CN(C)C(=O)c2cc(NC(=O)c3ccc(OC)cc3)ccc2OC[C@@H]1C,0,12,12
CCn1c(=O)c(-c2ccccc2)c(O)c2ccccc21,nt,nt,1
O=C(Nc1cccnc1)Nc1cccc(F)c1,nt,-6,-2
O=C(NCCN1CCCC1)[C@@H]1[C@@H](CO)[C@@H]2Cn3c(cccc3=O)[C@@H]2N1Cc1ccccn1,0,9,nt
C[C@@H]1CN([C@@H](C)CO)S(=O)(=O)c2ccc(C#CC3CCCCC3)cc2O[C@@H]1CN(C)C,0,?,6
N#C[C@H]1[C@@H](c2ccc(C3=CCCC3)cc2)[C@H](CO)N1C(=O)C1CCC1,-1,-1,-65
CC(C)NC(=O)Nc1ccc2c(c1)C(=O)N([C@@H](C)CO)C[C@H](C)[C@@H](CN(C)Cc1ccccc1)O2,0,-6,6
Cc1ccccc1-c1ccc(C2[C@@H]3CN(C(=O)Cc4ccncc4)C[C@H]2N3)cc1 (some centres undefined),0,86*!,nt
COc1cnc(SCc2c(Cl)cccc2Cl)nc1Cl,nt,0,88*
Cc1ccc(S(=O)(=O)N(C)C[C@@H]2Oc3ccc(NC(=O)c4ccncc4)cc3C(=O)N([C@H](C)CO)C[C@H]2C)cc1,2,31*,11
CN(C)C(CNC(=O)NC1CCCCC1)c1cccnc1 (centres undefined),-1,nt,107*
O=C(CCC(=O)N1CCN(S(=O)(=O)c2ccccc2)CC1)c1ccc(Br)cc1,2,8,9
CCCNC(=O)[C@@H]1[C@@H](CO)[C@@H]2Cn3c(ccc(-c4cccc(F)c4)c3=O)[C@@H]2N1C(C)=O,0,0,11
NCc1csc(NC(=O)Nc2cccc(Cl)c2)n1,0,25*,0
O=C1c2ccccc2S(=O)(=O)c2cc(C(=O)N3CCN(c4ccc(Cl)cn4)CC3)ccc21,0,42*,10
CCNC(=O)C[C@@H]1CC[C@H]2[C@@H](COc3ccc(NC(=O)Cc4ccccc4)cc3C(=O)N2C)O1,0,?,3
Cc1ccccc1N(C(=O)c1ccco1)C(C(=O)NC1CCCC1)c1cccnc1 (centres undefined),0,-1,7
Oc1cccc(Nc2ccccc2)c1,nt,28*,15
Cn1ncc(C#N)c1/N=C/N1CCCCCC1,nt,nt,-5
C/C=C/c1ccc([C@@H]2[C@@H](CNC(=O)c3ccccc3)N(C(C)=O)[C@H]2CO)cc1,0,-8,1
O=C(c1ccccc1)C(O)(Cc1ccccc1)c1ccccc1 (centres undefined),0,36*,-7
C[C@H]1CN([C@@H](C)CO)C(=O)c2cccc(NS(=O)(=O)c3cn(C)cn3)c2O[C@H]1CN(C)Cc1ccncc1,-2,11,2
C[C@H](NC(=O)[C@@H]1[C@@H](CO)[C@@H]2Cn3c(cccc3=O)[C@@H]2N1CC1CCCCC1)c1ccccc1,-1,2,nt
CCCC(=O)N1CCC2(CC1)CN(C(=O)C1CCCC1)[C@@H](CO)c1[nH]c3cc(OC)ccc3c12,0,-10,nt
C[C@@H]1CCCCO[C@H](CN(C)Cc2ccccc2)[C@H](C)CN([C@@H](C)CO)C(=O)c2cc(NC(=O)c3ccccc3)ccc2O1,nt,27*,nt
